# Assay results published in ChEMBL document CHEMBL2311256, “Design and synthesis of biaryl aryl stilbenes/ethylenes as antimicrotubule agents” (Eur J Med Chem, 2013).
# Activity calls are given as the source filed them. The calls are words filed in the database; no cut-off is given here.
# How the values were obtained:
# A549 = test: Cytotoxicity against human A549 cells after 48 hrs by MTT assay; format: functional, cell-based; conditions: A549, 48 h
# Outline: (§1)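 Cells given 24 h settling, then 48 h continuous exposure to 1, 10, 100 and 1000 µM in triplicate wells. A549, SK-N-SH and HeLa grown in DMEM with 10% FBS; DU145 in MEM with non-essential amino acids, 1 mM pyruvate, insulin and 10% FBS; all at 37 °C, 5% CO2. Read-out was MTT (60 min, 37 °C), DMSO elution, 560 nm. IC50 = 50% absorbance reduction versus control, mean ± SD of three experiments.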
# DU-145 = test: Cytotoxicity against human DU145 cells after 48 hrs by MTT assay; format: functional, cell-based; conditions: DU-145, 48 h; outline: as §1
# HeLa [1] = test: Cytotoxicity against human HeLa cells after 48 hrs by MTT assay; format: functional, cell-based; outline: as §1
# Bos taurus = species on record: Bos taurus; test: Inhibition of bovine brain tubulin polymerization at 5 uM by fluorescence assay
# SK-N-SH = test: Cytotoxicity against human SK-N-SH cells after 48 hrs by MTT assay; format: functional, cell-based; outline: as §1
# Tubulin (Homo sapiens) [2] = molecular target: T1, Tubulin (Homo sapiens) (UniProt P68371+Q9H4B7+P0DPH7+P68366+Q13509+Q71U36+P04350+Q3ZCM7+P07437+P68363+Q9BQE3+Q6PEY2+Q13885+Q9BVA1+Q9BUF5); conditions: HeLa, 1 uM
# HeLa [3] = test: Induction of cyclin B1 expression in human HeLa cells at 1 uM after 24 hrs by immunoblotting; format: functional, cell-based
# Outline: (§2)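 HeLa seeded at 1 × 10^5 cells/well and treated 24 h. Cells washed with PBS, lysed in 1X SDS sample buffer, run on SDS-PAGE and transferred to nitrocellulose. Blots probed with anti-cyclin B1 (1:1500) and HRP goat anti-rabbit secondary (1:5000), detected by enhanced chemiluminescence.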
# Tubulin (Homo sapiens) [4] = molecular target: T1, Tubulin (Homo sapiens); test: Inhibition of tubulin polymerization in human HeLa cells assessed as tubulin polymerized fraction at 1 uM after 24 hrs by immunohistochemistry analysis; format: cell-based
# Tubulin (Homo sapiens) [5] = molecular target: T1, Tubulin (Homo sapiens); test: Inhibition of tubulin polymerization in human HeLa cells assessed as tubulin cytoskeleton at 10 uM after 24 hrs by immunohistochemistry analysis; format: cell-based
# Outline: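 HeLa on coverslips treated 24 h at 10 µM, then fixed in 3.5% formaldehyde/PBS for 10 min and permeabilized with 0.5% Triton X-100/0.05% Tween-20. Blocked in 2% BSA, stained with anti-tubulin (1:200, 4 h, RT) and FITC anti-mouse secondary (1:500, 1 h), DAPI counterstain. Imaged by fluorescence microscopy; five fields of view.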
# HeLa [6] = test: Antimitotic activity in human HeLa cells assessed as accumulation at G2/M phase at 10 uM after 24 hrs by flow cytometry analysis (reference value: 19.4%); format: functional
# Outline: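 Cells treated 24 h at 10 µM, trypsin-EDTA harvested, fixed in ice-cold 70% ethanol at 4 °C for 30 min, then stained 30 min in propidium iodide (0.2 mg) plus RNase A (2 mg) per 1 mL. DNA content of 20,000 events measured by flow cytometry, and the percentage of cells in G2/M quantified against untreated and DMSO controls.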
# HeLa [7] = test: Induction of cyclin B1 expression in human HeLa cells at 10 uM after 24 hrs by immunoblotting; format: functional, cell-based; outline: as §2
# [8] = Inhibition of bovine brain tubulin polymerization by fluorescence assay; set-up: species or system Bos taurus
# Tubulin (Homo sapiens) [9] = molecular target: T1, Tubulin (Homo sapiens); test: Inhibition of tubulin polymerization in human HeLa cells assessed as tubulin soluble fraction at 10 uM after 24 hrs by immunohistochemistry analysis; format: cell-based
SMILES,inhibition (Bos taurus) [%],inhibition (Tubulin (Homo sapiens) [2]),inhibition (Tubulin (Homo sapiens) [4]),inhibition (Tubulin (Homo sapiens) [5]),IC50 [8] [µM],inhibition (Tubulin (Homo sapiens) [9]),IC50 (A549) [µM],IC50 (DU-145) [µM],IC50 (HeLa [1]) [µM],IC50 (SK-N-SH) [µM],Activity (HeLa [3]),Activity (HeLa [6]) [%],Activity (HeLa [7])
C=C(c1ccccc1)c1cc(OC)c(OC)c(OC)c1-c1ccccc1,40,,,,,,17,36,42,34,,,
COc1ccc(/C=C/c2cc(OC)c(OC)c(OC)c2-c2ccccc2)cc1,22,,,,,,36,51,26,11,,,
COC(=O)Nc1nc2cc(C(=O)c3cccs3)ccc2[nH]1,,Active,,,,,,,,,,,
CC(=O)O[C@H]1C(=O)[C@@]2(C)[C@H]([C@H](OC(=O)c3ccccc3)[C@]3(O)C[C@H](OC(=O)[C@H](O)[C@@H](NC(=O)c4ccccc4)c4ccccc4)C(C)=C1C3(C)C)[C@]1(OC(C)=O)CO[C@@H]1C[C@@H]2O,,,Active,,,,,,,,Active,,
COc1ccc(/C=C/c2cc(OC)c(OC)c(OC)c2-c2ccc(Cl)cc2)cc1,26,,,,,,30,35,49,15,,,
COc1ccc(/C=C/c2cc(OC)c(OC)c(OC)c2-c2ccc(F)c(C)c2)cc1,48,,,,,,18,23,17,19,,,
COc1ccc(/C=C/c2cc(OC)c(OC)c(OC)c2-c2ccc(F)c(F)c2)cc1,55,,,Active,9.2,,7.5,7.5,9.2,6.9,,71.16,Active
COc1cc(/C=C/c2ccccc2)c(-c2ccccc2)c(OC)c1OC,41,,,,,,79,82,89,63,,,
COc1ccc(/C=C/c2cc(OC)c(OC)c(OC)c2-c2ccc3ccccc3c2)cc1,50,,,,,,14,32,13,16,,,
COc1cc(/C=C/c2ccc(C)cc2)c(-c2ccccc2)c(OC)c1OC,47,,,,,,54,101,45,31,,,
COc1ccc(/C=C/c2cc(OC)c(OC)c(OC)c2-c2ccc3c(c2)OCO3)cc1,62,,,Active,6.8,Active,6.3,7.3,8.7,8,,73.02,Active
COc1ccc(/C=C/c2cc(OC)c(OC)c(OC)c2-c2ccc(OC)cc2)cc1,20,,,,,,35,34,19,36,,,
COc1ccc(/C=C/c2cc(OC)c(OC)c(OC)c2-c2ccc(OC)c(OC)c2)cc1,33,,,,,,28,34,45,42,,,

# Now from value to molecule, other results behind:
inhibition (Bos taurus) [%],inhibition (Tubulin (Homo sapiens) [2]),inhibition (Tubulin (Homo sapiens) [4]),inhibition (Tubulin (Homo sapiens) [5]),IC50 [8] [µM],inhibition (Tubulin (Homo sapiens) [9]),SMILES,IC50 (A549) [µM],IC50 (DU-145) [µM],IC50 (HeLa [1]) [µM],IC50 (SK-N-SH) [µM],Activity (HeLa [3]),Activity (HeLa [6]) [%],Activity (HeLa [7])
40,,,,,,C=C(c1ccc(OC)cc1)c1cc(OC)c(OC)c(OC)c1-c1ccc(OC)cc1,14,37,72,75,,,
21,,,,,,C=C(c1ccc(OC)cc1)c1cc(OC)c(OC)c(OC)c1-c1ccc2ccccc2c1,15,46,35,6,,,
32,,,,,,C=C(c1ccc(C)cc1)c1cc(OC)c(OC)c(OC)c1-c1ccccc1,35,28,28,31,,,
40,,,,,,C=C(c1ccc(OC)cc1)c1cc(OC)c(OC)c(OC)c1-c1ccc(Cl)cc1,29,33,30,15,,,
51,,,,,,C=C(c1ccc(Cl)cc1)c1cc(OC)c(OC)c(OC)c1-c1ccccc1,40,29,34,25,,,
53,,,Active,11.2,,C=C(c1ccc(OC)cc1)c1cc(OC)c(OC)c(OC)c1-c1ccc(F)c(F)c1,6.5,6.8,5.9,7.5,,70.02,Active
49,,,,,,C=C(c1ccc(C(F)(F)F)cc1)c1cc(OC)c(OC)c(OC)c1-c1ccccc1,48,31,32,13,,,
49,,,,,,C=C(c1ccc(OC)cc1)c1cc(OC)c(OC)c(OC)c1-c1ccccc1,22,8,11,31,,,
33,,,,,,COc1ccc(/C=C/c2cc(OC)c(OC)c(OC)c2-c2ccc(C(C)(C)C)cc2)cc1,32,45,28,30,,,
56,,,Active,8.6,Active,C=C(c1ccc(OC)cc1)c1cc(OC)c(OC)c(OC)c1-c1ccc2c(c1)OCO2,5,6,5.4,6.1,,73,Active
23,,,,,,C=C(c1ccc(OC)cc1)c1cc(OC)c(OC)c(OC)c1-c1ccc(C(C)(C)C)cc1,27,39,39,24,,,
